The record followed here is ChEMBL document CHEMBL5505965 (Eur J Med Chem, 2024).

Structures are written as SMILES. ≈ marks a conversion by molar mass, not a printed value. Bounds are passed on as bounds.

A short description of test [1]: Inhibition of NDM1 (unknown origin).
The test system of test [2] is Escherichia coli. Kind of test: Synergistic anti-bacterial activity Escherichia coli E.cloni MP30-63 expressing blaNDM- gene assessed as decrease in meropenem MIC at 500 uM. The test is classed as functional.
Test [3] relates to Escherichia coli. The test can be described thus: Synergistic anti-bacterial activity Escherichia coli E.cloni MP30-57 expressing blaVIM- gene assessed as decrease in meropenem MIC at 500 uM. The test is classed as functional.
Test [4] deals with Escherichia coli. The test can be described thus: Synergistic anti-bacterial activity Escherichia coli E.cloni MP30-58 expressing blaIMP- gene assessed as decrease in meropenem MIC at 500 uM. It is filed as functional.
Test [5] deals with Escherichia coli. The test can be described thus: Synergistic anti-bacterial activity Escherichia coli E.cloni MP30-63 expressing blaNDM- gene assessed as fold reduction in meropenem MIC at 500 uM. It is filed as functional.
The subject of test [6] is Escherichia coli. The test can be described thus: Anti-bacterial activity against Escherichia coli E.cloni MP30-63 expressing blaNDM- gene assessed as decrease in bacterial growth. It is filed as functional. The method, boiled down:
(§1)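 Test compound held at a fixed 500 μM in E. coli producing the B1 metallo-β-lactamase (NDM-1, VIM-2 or IMP-26). Growth was checked with the compound alone and in combination with meropenem. Read-out was the meropenem MIC (mg/L) and its fold reduction.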

Test [7] has as its system Escherichia coli. Kind of test: Anti-bacterial activity against Escherichia coli E.cloni MP30-57 expressing blaVIM- gene assessed as decrease in bacterial growth. The test is classed as functional. The method, boiled down:
as §1

Test [8] relates to Escherichia coli. The test can be described thus: Anti-bacterial activity against Escherichia coli E.cloni MP30-58expressing blaIMP- gene assessed as decrease in bacterial growth. The test is classed as functional. The method, boiled down:
as §1

The test system of test [9] is Escherichia coli. Kind of test: Anti-bacterial activity against Escherichia coli E.cloni MP21-05 assessed as decrease in bacterial growth. It is filed as functional.
Test [10] deals with Escherichia coli. Kind of test: Synergistic anti-bacterial activity Escherichia coli E.cloni MP30-57 expressing blaVIM- gene assessed as fold reduction in meropenem MIC at 500 uM. It is filed as functional.
Test [11] deals with Escherichia coli. The test can be described thus: Synergistic anti-bacterial activity Escherichia coli E.cloni MP30-58 expressing blaIMP- gene assessed as fold reduction in meropenem MIC at 500 uM. The test is classed as functional.

Regarding `O=C(NCc1ccccc1)C(CS)C(F)(F)F` (racemic), the IC50 (commonly the midpoint of a concentration-inhibition curve) in [1] is 20 µM.

Regarding `O=C(O)c1ccc(CNC(=O)C(CS)C(F)(F)F)cc1` (configuration not stated), the half-maximal inhibitory concentration (IC50) in [1] was 65 µM.

Consider `O=C(O)[C@H]1CCCN1C(=O)[C@@H](CS)C(F)(F)F`, for which the IC50 in [1] stood at 0.3 µM. In addition, the minimum inhibitory concentration (MIC) (in general, the least concentration at which growth counts as inhibited) with Escherichia coli [2] was 4 µg/mL; in the test on Escherichia coli [3] it was 0.25 µg/mL; in the test on Escherichia coli [4] it was 4 µg/mL.

In turn, `C[C@@H](CS)C(=O)N1CCC[C@H]1C(=O)O` came in with an IC50 in [1] of more than 500 µM.

Molecule `O=C(O)[C@H]1CCCCN1C(=O)C(CS)C(F)(F)F` (some centres not stated) had a half-maximal inhibitory concentration (IC50) in test [1] of 3.2 µM. Moreover, the minimum inhibitory concentration (MIC) in the test on Escherichia coli [2] turned out to be 0.5 µg/mL; in the test on Escherichia coli [3], 0.125 µg/mL; in the test on Escherichia coli [4] it was 0.5 µg/mL. Moreover, in the test with Escherichia coli [5], the “fold change (FC)” value stood at 32.

Consider `O=C(O)[C@H]1CCCN1C(=O)CC(S)C(F)(F)F` (some centres not stated), for which the half-maximal inhibitory concentration (IC50) in test [1] is more than 300 µM.

Turning to `C[C@@H](O)[C@H]1C(=O)N2C(C(=O)O)=C(S[C@@H]3CN[C@H](C(=O)N(C)C)C3)[C@H](C)[C@H]12` [MEROPENEM], the minimum inhibitory concentration (MIC) is 32 µg/mL (≈ 83.4 µM) with Escherichia coli [6], 0.5 µg/mL (≈ 1.3 µM) with Escherichia coli [7], 2 µg/mL (≈ 5.22 µM) in the test on Escherichia coli [8] and 0.03 µg/mL (≈ 0.0782 µM) in the test with Escherichia coli [9].

`O=C(O)[C@@H]1CCCN1C(=O)[C@@H](CS)C(F)(F)F` showed a concentration for half-maximal inhibition (IC50) in [1] of 6.1 µM. Further, the results for the minimal inhibitory concentration (MIC) in the test with Escherichia coli [2], in the test on Escherichia coli [3] and in the test with Escherichia coli [4] were 4 µg/mL, 0.06 µg/mL and 0.25 µg/mL, respectively. The “fold change (FC)” value in the test on Escherichia coli [10] and in the test with Escherichia coli [11] was 8 in each case.

In the case of `O=C(O)C1CCN(C(=O)CC(S)C(F)(F)F)CC1` (configuration not stated), the IC50 in test [1] is more than 300 µM.

In turn, `C[C@@H](CS)C(=O)N1CCC[C@@H]1C(=O)O` gave an IC50 in [1] of 64 µM.

For the molecule `O=C(O)[C@@H]1CCCN1C(=O)CC(S)C(F)(F)F` (some centres not stated), the IC50 in test [1] was more than 300 µM.

`O=C(NCc1ccccc1)[C@@H](CS)C(F)(F)F`: half-maximal inhibition in test [1] (IC50) was put at 75 µM.

Take `O=C(O)[C@@H]1CCCN1C(=O)[C@H](CS)C(F)(F)F`: in test [1], the IC50 is 60 µM.

With `O=C(O)C1CCN(C(=O)C(CS)C(F)(F)F)CC1` (configuration not stated), the 50% inhibitory concentration (IC50) in test [1] is 2.2 µM. The MIC in the test with Escherichia coli [2] was 1 µg/mL; in the test with Escherichia coli [3] it was 0.125 µg/mL; in the test with Escherichia coli [4], 2 µg/mL. Moreover, the “fold change (FC)” value in the test with Escherichia coli [5] was 32.

As to `O=C(O)[C@H]1CCCN1C(=O)[C@H](CS)C(F)(F)F`, inhibition in [1] was half-maximal at 4.5 µM (IC50).

The molecule `O=C(O)[C@H]1CCCCN1C(=O)CC(S)C(F)(F)F` (some centres not stated) came in with an IC50 in test [1] of 145 µM.

Regarding `O=C(CC(S)C(F)(F)F)NCc1ccccc1` (configuration not stated), the 50% inhibitory concentration (IC50) in test [1] was more than 300 µM.

`O=C(CC(S)C(F)(F)F)NCc1ccc(C(=O)O)cc1` (configuration not stated): in [1], the half-inhibitory concentration (IC50) was more than 300 µM.

`O=C(O)[C@@H]1CCCN1C(=O)C(CS)C(F)(F)F` (some centres not stated) registered a 50% inhibitory concentration (IC50) in [1] of 37 µM.

As to `O=C(CC(S)C(F)(F)F)Nc1ccc(C(=O)O)cc1` (configuration not stated), in test [1], 5.6 µM corresponded to half-maximal inhibition (IC50).

`O=C(NCc1ccccc1)[C@H](CS)C(F)(F)F` displayed a half-maximal inhibitory concentration (IC50) in [1] of 10 µM.

The molecule `O=C(Nc1ccccc1)C(CS)C(F)(F)F` (configuration not stated) yielded an IC50 in test [1] of 3.4 µM.

Regarding `O=C(CC(S)C(F)(F)F)Nc1ccccc1` (configuration not stated), in [1], the IC50 came to 22 µM.
